Assays:
[1] = molecular target: Phosphatidylinositol 4,5-bisphosphate 3-kinase catalytic subunit beta isoform (Homo sapiens, UniProt P42338); experiment: Inhibition of PI3Kbeta (unknown origin) using PIP2 as substrate preincubated for 15 mins followed by substrate addition measured after 60 mins in presence of ATP by HTRF method
[2] = molecular target: Phosphatidylinositol 4,5-bisphosphate 3-kinase catalytic subunit alpha isoform (Homo sapiens, UniProt P42336); experiment: Inhibition of PI3Kalpha (unknown origin) using PIP2 as substrate preincubated for 15 mins followed by substrate addition measured after 60 mins in presence of ATP by HTRF method
Sequence of Phosphatidylinositol 4,5-bisphosphate 3-kinase catalytic subunit alpha isoform (P42336 whole entry, canonical isoform): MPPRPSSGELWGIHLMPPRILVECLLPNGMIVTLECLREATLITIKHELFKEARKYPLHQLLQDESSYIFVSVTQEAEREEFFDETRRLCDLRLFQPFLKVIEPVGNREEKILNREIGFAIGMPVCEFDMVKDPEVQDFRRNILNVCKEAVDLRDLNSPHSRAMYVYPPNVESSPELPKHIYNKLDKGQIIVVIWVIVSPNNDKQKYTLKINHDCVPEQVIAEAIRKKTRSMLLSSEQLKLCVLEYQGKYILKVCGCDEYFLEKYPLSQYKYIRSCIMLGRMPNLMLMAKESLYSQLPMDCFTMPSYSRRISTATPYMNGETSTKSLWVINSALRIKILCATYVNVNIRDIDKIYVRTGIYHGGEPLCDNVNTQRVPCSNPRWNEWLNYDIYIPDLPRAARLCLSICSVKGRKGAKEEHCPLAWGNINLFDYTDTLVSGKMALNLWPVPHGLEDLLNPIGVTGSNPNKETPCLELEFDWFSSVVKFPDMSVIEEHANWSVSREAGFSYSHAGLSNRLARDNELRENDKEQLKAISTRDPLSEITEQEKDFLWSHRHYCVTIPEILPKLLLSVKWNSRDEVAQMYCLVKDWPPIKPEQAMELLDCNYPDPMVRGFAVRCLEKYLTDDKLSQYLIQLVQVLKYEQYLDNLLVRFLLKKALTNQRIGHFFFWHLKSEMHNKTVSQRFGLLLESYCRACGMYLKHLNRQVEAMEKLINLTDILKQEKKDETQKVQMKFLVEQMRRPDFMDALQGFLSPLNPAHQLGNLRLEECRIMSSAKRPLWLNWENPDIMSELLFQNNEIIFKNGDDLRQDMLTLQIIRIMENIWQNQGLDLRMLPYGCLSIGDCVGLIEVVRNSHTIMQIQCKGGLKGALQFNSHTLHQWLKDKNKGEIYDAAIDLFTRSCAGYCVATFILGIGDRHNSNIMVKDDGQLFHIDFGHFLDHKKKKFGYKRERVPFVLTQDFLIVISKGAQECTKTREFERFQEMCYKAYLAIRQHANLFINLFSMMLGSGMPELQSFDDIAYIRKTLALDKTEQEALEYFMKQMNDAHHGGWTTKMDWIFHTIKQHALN
Method in brief: (§1)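 For PI3Kδ, substrate concentration limits measurable potency to about pIC50 9.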

[3] = molecular target: T1, Phosphatidylinositol 4,5-bisphosphate 3-kinase catalytic subunit delta isoform (Homo sapiens, UniProt O00329); experiment: Inhibition of PI3Kdelta (unknown origin) using PIP2 as substrate preincubated for 15 mins followed by substrate addition measured after 60 mins in presence of ATP by HTRF method; method in brief: as §1
T1 sequence (O00329 whole entry): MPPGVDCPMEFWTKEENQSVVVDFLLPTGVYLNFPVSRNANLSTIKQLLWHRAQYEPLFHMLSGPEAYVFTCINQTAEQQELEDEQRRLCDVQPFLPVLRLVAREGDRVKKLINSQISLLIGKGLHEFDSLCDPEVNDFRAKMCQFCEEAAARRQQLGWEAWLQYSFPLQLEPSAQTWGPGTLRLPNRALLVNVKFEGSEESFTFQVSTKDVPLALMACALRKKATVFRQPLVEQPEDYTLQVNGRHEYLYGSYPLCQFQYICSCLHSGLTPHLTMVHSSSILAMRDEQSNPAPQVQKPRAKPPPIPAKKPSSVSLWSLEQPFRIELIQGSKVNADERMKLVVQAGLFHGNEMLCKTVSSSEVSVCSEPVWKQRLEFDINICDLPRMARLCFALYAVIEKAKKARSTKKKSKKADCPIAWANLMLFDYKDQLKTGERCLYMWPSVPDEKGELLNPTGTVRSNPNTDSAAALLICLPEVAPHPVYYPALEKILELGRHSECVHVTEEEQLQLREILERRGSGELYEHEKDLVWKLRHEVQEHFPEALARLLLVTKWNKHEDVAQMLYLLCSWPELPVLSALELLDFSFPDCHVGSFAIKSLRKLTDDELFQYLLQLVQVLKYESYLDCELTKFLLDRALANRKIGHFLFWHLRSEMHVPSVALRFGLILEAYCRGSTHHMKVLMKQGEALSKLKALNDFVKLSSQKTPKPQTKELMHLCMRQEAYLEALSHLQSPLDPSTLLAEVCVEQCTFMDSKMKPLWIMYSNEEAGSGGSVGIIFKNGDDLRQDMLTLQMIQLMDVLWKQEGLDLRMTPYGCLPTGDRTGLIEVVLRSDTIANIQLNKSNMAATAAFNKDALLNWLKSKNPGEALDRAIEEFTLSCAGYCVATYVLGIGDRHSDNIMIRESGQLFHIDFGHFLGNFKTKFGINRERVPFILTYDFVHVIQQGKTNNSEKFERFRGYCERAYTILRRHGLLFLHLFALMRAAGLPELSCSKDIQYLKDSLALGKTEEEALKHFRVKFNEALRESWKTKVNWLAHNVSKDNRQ

[4] = molecular target: Phosphatidylinositol 4,5-bisphosphate 3-kinase catalytic subunit gamma isoform (Homo sapiens, UniProt P48736); experiment: Inhibition of PI3Kgamma (unknown origin) using PIP2 as substrate preincubated for 15 mins followed by substrate addition measured after 60 mins in presence of ATP by HTRF method
Sequence of Phosphatidylinositol 4,5-bisphosphate 3-kinase catalytic subunit gamma isoform (P48736 whole entry, canonical isoform): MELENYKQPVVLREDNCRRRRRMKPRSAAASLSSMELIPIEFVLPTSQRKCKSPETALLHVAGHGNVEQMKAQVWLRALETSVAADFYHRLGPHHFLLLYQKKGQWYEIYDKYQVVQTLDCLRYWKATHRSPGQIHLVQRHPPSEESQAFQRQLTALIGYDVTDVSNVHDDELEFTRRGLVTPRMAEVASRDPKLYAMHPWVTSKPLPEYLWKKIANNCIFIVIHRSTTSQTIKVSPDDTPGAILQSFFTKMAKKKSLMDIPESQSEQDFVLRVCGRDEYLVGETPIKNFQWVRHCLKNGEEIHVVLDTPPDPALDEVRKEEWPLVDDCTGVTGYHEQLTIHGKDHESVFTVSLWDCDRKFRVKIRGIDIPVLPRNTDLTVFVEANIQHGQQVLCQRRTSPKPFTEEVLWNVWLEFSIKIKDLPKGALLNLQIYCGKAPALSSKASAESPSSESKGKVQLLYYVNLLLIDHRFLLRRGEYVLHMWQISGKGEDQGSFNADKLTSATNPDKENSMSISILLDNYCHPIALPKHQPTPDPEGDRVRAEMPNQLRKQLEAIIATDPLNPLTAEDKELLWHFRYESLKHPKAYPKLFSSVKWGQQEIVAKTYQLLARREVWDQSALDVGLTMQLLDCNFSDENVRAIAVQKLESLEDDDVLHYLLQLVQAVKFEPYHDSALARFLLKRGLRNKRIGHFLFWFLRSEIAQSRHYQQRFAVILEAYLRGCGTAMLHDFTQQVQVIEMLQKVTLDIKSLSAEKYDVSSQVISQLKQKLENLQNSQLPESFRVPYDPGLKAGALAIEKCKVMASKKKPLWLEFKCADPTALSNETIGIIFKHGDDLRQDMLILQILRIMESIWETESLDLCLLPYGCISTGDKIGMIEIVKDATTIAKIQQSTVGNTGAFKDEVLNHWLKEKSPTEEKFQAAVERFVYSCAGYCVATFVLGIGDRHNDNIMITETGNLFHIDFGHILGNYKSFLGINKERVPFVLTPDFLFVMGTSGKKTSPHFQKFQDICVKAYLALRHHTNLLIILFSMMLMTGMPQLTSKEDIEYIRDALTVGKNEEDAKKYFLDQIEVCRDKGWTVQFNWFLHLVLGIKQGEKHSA

[5] = molecular target: C-C chemokine receptor type 5 (Homo sapiens, UniProt P51681); experiment: Antagonist activity at human CCR5 expressed in HEK 293 Glosensor cells assessed as reduction in RANTES-induced intracellular calcium levels preincubated for 30 mins followed by RANTES addition measured at 2 secs time interval for 5 mins by Fluo-4-AM dye based fluorescence assay; type: functional, cell-based
Sequence of C-C chemokine receptor type 5 (P51681 whole entry): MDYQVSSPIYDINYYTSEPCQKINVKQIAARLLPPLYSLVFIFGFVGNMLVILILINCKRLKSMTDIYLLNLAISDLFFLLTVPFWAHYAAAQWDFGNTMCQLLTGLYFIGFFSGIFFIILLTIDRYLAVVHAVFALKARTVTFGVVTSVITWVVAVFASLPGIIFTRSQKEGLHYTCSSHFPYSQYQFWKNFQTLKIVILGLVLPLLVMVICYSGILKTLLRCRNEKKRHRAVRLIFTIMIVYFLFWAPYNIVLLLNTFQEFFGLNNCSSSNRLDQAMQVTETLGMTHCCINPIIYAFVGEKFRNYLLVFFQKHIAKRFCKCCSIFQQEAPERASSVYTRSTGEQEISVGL

Sequence of Phosphatidylinositol 4,5-bisphosphate 3-kinase catalytic subunit beta isoform (P42338 whole entry, canonical isoform): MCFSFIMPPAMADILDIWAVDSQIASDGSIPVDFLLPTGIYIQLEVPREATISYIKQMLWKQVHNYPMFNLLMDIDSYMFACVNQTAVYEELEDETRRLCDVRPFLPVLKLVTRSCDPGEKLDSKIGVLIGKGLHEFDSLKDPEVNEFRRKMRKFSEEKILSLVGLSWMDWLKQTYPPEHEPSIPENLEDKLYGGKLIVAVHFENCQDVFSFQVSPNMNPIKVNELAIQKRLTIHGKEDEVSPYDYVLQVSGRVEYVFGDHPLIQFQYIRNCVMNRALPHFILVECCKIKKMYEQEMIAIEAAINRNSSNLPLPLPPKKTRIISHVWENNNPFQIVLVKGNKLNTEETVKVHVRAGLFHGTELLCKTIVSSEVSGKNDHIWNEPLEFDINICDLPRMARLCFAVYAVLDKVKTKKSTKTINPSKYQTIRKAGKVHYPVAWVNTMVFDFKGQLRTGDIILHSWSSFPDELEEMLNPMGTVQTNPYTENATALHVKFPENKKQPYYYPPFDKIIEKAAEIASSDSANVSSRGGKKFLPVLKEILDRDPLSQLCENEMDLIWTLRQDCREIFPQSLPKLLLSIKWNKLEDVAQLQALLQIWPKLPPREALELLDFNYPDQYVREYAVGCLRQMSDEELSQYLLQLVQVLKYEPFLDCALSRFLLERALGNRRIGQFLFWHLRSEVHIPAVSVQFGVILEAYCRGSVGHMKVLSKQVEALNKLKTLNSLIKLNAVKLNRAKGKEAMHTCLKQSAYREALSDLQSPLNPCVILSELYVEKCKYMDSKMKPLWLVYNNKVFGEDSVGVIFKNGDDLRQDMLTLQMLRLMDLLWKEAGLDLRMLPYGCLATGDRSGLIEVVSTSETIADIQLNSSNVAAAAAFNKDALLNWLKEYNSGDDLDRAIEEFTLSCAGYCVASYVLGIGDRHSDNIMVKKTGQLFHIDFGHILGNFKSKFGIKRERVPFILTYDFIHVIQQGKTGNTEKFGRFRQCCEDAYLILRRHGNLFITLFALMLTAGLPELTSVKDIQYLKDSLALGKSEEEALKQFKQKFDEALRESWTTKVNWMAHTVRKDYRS

Row | Compound | IC50 [1] [nM] | IC50 [2] [nM] | IC50 [3] [nM] | IC50 [4] [nM] | Kd [5] [nM]
1 | Cc1nncn1C1CCN(Cc2cc3nc(-c4cccc(O)c4)nc(N4CCOCC4)c3s2)CC1 | 158 | 100 | 3.98 | 200 | –
2 | Oc1cccc(-c2nc(N3CCOCC3)c3sc(CN4CCC(n5cnnc5C(F)(F)F)CC4)cc3n2)c1 | 100 | 63.1 | 2.51 | 158 | –
3 | FC(F)(F)c1nncn1C1CCN(Cc2cc3nc(-c4cccc5[nH]ncc45)nc(N4CCOCC4)c3s2)CC1 | 1260 | 316 | 20 | 794 | –
4 | Cc1nncn1C1CCN(Cc2cc3nc(-c4cccc5[nH]ncc45)nc(N4CCOCC4)c3s2)CC1 | 1000 | 316 | 10 | 1000 | –
5 | FC(F)(F)c1nncn1C1CCN(Cc2cc3nc(-c4cccc5[nH]ccc45)nc(N4CCOCC4)c3s2)CC1 | 794 | 3980 | 20 | 3160 | –
6 | Cc1nncn1C1CCN(Cc2cc3nc(-c4cccc5[nH]ccc45)nc(N4CCOCC4)c3s2)CC1 | 398 | 2000 | 3.98 | – | –
7 | Cc1nnc2n1[C@H]1CCN(CC[C@H](NC(=O)C3CCC(F)(F)CC3)c3ccccc3)C[C@H]1CC2 (racemic) | – | – | – | – | 316
8 | Cc1nnc2n1[C@H]1CCN(Cc3cc4nc(-c5cccc6[nH]ccc56)nc(N5CCOCC5)c4s3)C[C@@H]1CC2 (relative stereo) | 316 | 2000 | 1 | 794 | –
9 | FC(F)(F)c1nnc2n1[C@H]1CCN(Cc3cc4nc(-c5cccc6[nH]ccc56)nc(N5CCOCC5)c4s3)C[C@H]1CC2 (relative stereo) | 100 | 1580 | 0.794 | 631 | –
10 | Cc1nnc2n1[C@H]1CCN(Cc3cc4nc(-c5cccc6[nH]ncc56)nc(N5CCOCC5)c4s3)C[C@@H]1CC2 (relative stereo) | 501 | 158 | 3.98 | 316 | –
11 | Oc1cccc(-c2nc(N3CCOCC3)c3sc(CN4CC[C@H]5[C@@H](CCc6nnc(C(F)(F)F)n65)C4)cc3n2)c1 (relative stereo) | 50.1 | 31.6 | 1 | 200 | –
12 | FC(F)(F)c1nnc2n1[C@H]1CCN(Cc3cc4nc(-c5cccc6[nH]ncc56)nc(N5CCOCC5)c4s3)C[C@H]1CC2 (relative stereo) | 398 | 316 | 2.51 | 794 | –
13 | Cc1nnc2n1[C@H]1CCN(Cc3cc4nc(-c5cccc6[nH]ccc56)nc(N5CCOCC5)c4s3)C[C@H]1CC2 (relative stereo) | 316 | 3160 | 0.794 | 1580 | –
14 | Cc1nnc2n1[C@@H]1CCN(CC[C@H](NC(=O)C3CCC(F)(F)CC3)c3ccccc3)C[C@@H]1CC2 (relative stereo) | – | – | – | – | 10
15 | FC(F)(F)c1nnc2n1[C@H]1CCN(Cc3cc4nc(-c5cccc6[nH]ncc56)nc(N5CCOCC5)c4s3)C[C@@H]1CC2 (relative stereo) | 631 | 158 | 7.94 | 1000 | –
16 | Cc1nnc2n1[C@H]1CCN(Cc3cc4nc(-c5cccc(O)c5)nc(N5CCOCC5)c4s3)C[C@@H]1CC2 (relative stereo) | 126 | 100 | 0.794 | 501 | –
17 | Oc1cccc(-c2nc(N3CCOCC3)c3sc(CN4CC[C@H]5[C@H](CCc6nnc(C(F)(F)F)n65)C4)cc3n2)c1 (relative stereo) | 50.1 | 63.1 | 0.631 | 158 | –
18 | FC(F)(F)c1nnc2n1[C@H]1CCN(Cc3cc4nc(-c5cccc6[nH]ccc56)nc(N5CCOCC5)c4s3)C[C@@H]1CC2 (relative stereo) | 158 | 501 | 1.58 | 398 | –
19 | Cc1nnc2n1[C@H]1CCN(Cc3cc4nc(-c5cccc6[nH]ncc56)nc(N5CCOCC5)c4s3)C[C@H]1CC2 (relative stereo) | 1260 | 1580 | 3.16 | 1260 | –
